# Key:
# [1] = system: non-diabetic wounds in pigs; conditions: cited from earlier work
# [2] = system: non-diabetic wounds in humans; conditions: cited from earlier work
# [3] = system: non-diabetic wounds in rats; conditions: cited from earlier work
# [4] = system: db/db mice; assay: H&E staining of wounds, re-epithelialization, db/db mice; type: in vivo, mouse; conditions: topical, day 14
# Outline: (§1)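 Wounds were treated topically with the test compound in saline, or with saline vehicle alone. Wounds were imaged at a common scale. Day-14 wound tissue was H&E stained, and the re-epithelialized region was traced on the sections.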
# [5] = system: ADAM10; conditions: at 20 μM; cited from earlier work
# [6] = system: wild-type mice; assay: Excisional wound-healing model in wild-type mice, topical treatment; type: in vivo, mouse
# Outline: (§2)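 Test compound dissolved in saline at 5.0 mg mL−1 as the dosing solution; saline vehicle; both filter-sterilised. Applied topically to excisional wounds in db/db or wild-type mice. Wound healing scored on days 1, 3, 7, 10 and 14, with n = 35, 28, 21, 14 and 7 mice on those days. Results given as mean ± SD, with treated versus vehicle compared statistically.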
# [7] = system: MMP-19; conditions: at 30 μM; cited from earlier work
# [8] = system: ADAM9; conditions: at 20 μM; cited from earlier work
# [9] = biological target: MMP-9 (Mus musculus, UniProt P41245); assay: In-situ zymography with DQ-gel in diabetic wound tissues; type: in vivo; conditions: db/db mice, versus vehicle
# Outline: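 db/db wounds were treated topically with the test compound or vehicle. Wound sections were incubated with the fluorogenic MMP gelatin substrate DQ-gel to localise MMP activity in situ. Nuclei were counterstained with DAPI, and the green fluorescence was imaged merged with the DAPI signal.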
# [10] = system: apoptotic cells in wounds of diabetic mice; assay: TUNEL apoptosis detection in diabetic wound tissues; type: in vivo, mouse; conditions: versus vehicle
# [11] = system: MMP-1; conditions: at 250 μM; cited from earlier work
# [12] = system: MMP-7; conditions: at 250 μM; cited from earlier work
# [13] = system: wild-type mice; assay: H&E staining of wounds, re-epithelialization, wild-type mice; type: in vivo, mouse; conditions: topical, day 14
# Outline: as §1
# [14] = system: db/db mice; assay: Excisional diabetic wound-healing model, topical treatment; type: in vivo, mouse
# Outline: as §2
# [15] = biological target: ADAM17; conditions: read-out: Ki ADAM17; competitive; cited from earlier work
# Chain of MMP-9 (P41245 108-730): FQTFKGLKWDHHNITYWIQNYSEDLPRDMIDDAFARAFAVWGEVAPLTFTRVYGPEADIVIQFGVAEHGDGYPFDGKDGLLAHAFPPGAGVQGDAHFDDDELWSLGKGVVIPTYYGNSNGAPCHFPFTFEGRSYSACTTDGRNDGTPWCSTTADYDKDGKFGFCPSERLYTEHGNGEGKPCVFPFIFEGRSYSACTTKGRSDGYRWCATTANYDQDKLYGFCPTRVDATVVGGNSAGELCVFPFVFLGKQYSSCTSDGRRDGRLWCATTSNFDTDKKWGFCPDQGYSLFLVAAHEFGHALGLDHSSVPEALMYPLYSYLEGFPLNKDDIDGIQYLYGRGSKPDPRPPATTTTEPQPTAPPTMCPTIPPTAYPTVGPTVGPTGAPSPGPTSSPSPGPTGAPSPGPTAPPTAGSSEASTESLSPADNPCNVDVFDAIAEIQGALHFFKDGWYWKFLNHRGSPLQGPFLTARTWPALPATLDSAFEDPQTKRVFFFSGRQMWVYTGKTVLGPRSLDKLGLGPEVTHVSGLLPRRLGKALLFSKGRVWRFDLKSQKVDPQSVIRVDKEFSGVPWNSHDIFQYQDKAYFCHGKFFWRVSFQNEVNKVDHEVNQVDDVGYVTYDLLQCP
smiles,measurement,setting,value
CNC(=O)[C@H](Cc1c[nH]c2ccccc12)NC(=O)[C@@H](CC(=O)NO)CC(C)C [ilomastat],epithelialization,[1],diminished epithelialization
same,wound closure,[1],delayed wound closure
same,epithelialization,[2],diminished epithelialization
same,wound closure,[2],delayed wound closure
same,epithelialization,[3],diminished epithelialization
same,wound closure,[3],delayed wound closure
Nc1ccc(Oc2ccc(S(=O)(=O)CC3CS3)cc2)cc1 (stereo not shown) [ND-322],re-epithelialization (H&E staining),[4],complete re-epithelialization
same,inhibition of ADAM10,[5],21%
same,wound healing as a percentage of the initial wound area,"[6]; day 7, mean ± SD",62 ± 19%
same,wound healing as a percentage of the initial wound area,"[6]; day 10, mean ± SD",82 ± 11%
same,wound healing as a percentage of the initial wound area,"[6]; day 14, mean ± SD",96 ± 4%
same,inhibition of MMP-19,[7],9%
same,inhibition of ADAM9,[8],30%
same,gelatinase activity (due to MMP-9) in wound tissues,[9],significantly decreased
same,apoptosis in wound tissues (TUNEL),[10],significantly decreased
same,inhibition of MMP-1,[11],10%
same,inhibition of MMP-7,[12],16%
same,re-epithelialization (H&E staining),[13],complete re-epithelialization
same,wound healing as a percentage of the initial wound area,"[14]; day 10, mean ± SD",70 ± 16%
same,wound healing as a percentage of the initial wound area,"[14]; day 14, mean ± SD",92 ± 4%
same,"wound healing, difference versus vehicle-treated","[14]; days 1, 3 and 7, p > 0.2",not statistically significant
same,Ki,[15],15.7 ± 2 µM

# — article PMC3947039 (ACS chemical biology, 2013)
